Shown are actives, neighbours in structure and some others; about 2.9% of the full set was active somewhere.
Beta2AR agonist: human beta-2 adrenergic receptor agonism by FAP | AID 504454 | response, % (no concentration beside the values) | P07550 | hit rate 0.43% among 340,000 | Am2.2-beta2AR cells, FAP receptor internalization, flow cytometry;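 active = response above a set limit, near 3 SD of response in nonfluorescent compounds, cut at about 42% in these data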
MEKK2 mut-MEK5: signal of MEK5 binding to mutant human MEKK2 PB1 domain; percent response, % at 10 µM; AID 1530; bead flow cytometry, Alexa488-MEK5 binding to MEKK2 mutant; hit rate 0.35% among 290,000; in the data active = percent response above about 24%, passing the limit was not always enough
Dynein cargo inh: dynein cargo transport inhibition; 3617.4 mouse cells, GR-EGFP nuclear translocation imaging; test concentration mostly 20 µM; stimulated with dexamethasone, 1 µM; hits give low values; z-score, hits read low; hit rate 0.47% among 220,000;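 active = plate z-score of nuclear minus cytoplasmic receptor signal below a set negative limit, without overly bright fluorescence or cell loss, cut at about -3.5 in these data, passing the limit was not always enough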;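 also: z-score of nuclear minus cytoplasmic ring GR-EGFP intensity difference per well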
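Buffer or medium: tet-free medium with charcoal-stripped serum / Also added: dexamethasone agonist, 1.0 µM final, for 30 min / Timing: induction 48 h, compound 1 h, agonist 30 min / Measured by: high-content fluorescence imaging after fixation / Read-out: nuclear-to-cytoplasmic GR-EGFP distribution per well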
MEKK2wt PB1 HTS: raises or lowers MEK5 binding to wildtype human MEKK2 PB1 domain. binding response (% of control), % at 10 µM. bead flow cytometry, Alexa488-MEK5 binding to MEKK2 WT; actives lie on both sides. hit rate 1.1% among 290,000. Q9Y2U5. AID 1531; in the data active = binding response below about 67% or above about 130%
ATG4B inh: inhibitors of human ATG4B cysteine protease; Q9Y4P1; ATG4B cleavage of LC3-PLA2, NBD-HPC fluorescence, 1 h; inhibition, % at 8.33 µM; hit rate 0.51% among 340,000; AID 504462; in the data active = inhibition above about 40%
MEKK3 PB1 HTS: raises or lowers MEK5 binding to the human MEKK3 PB1 domain; Q99759; bead-based flow cytometry, Alexa488-MEK5 binding to MEKK3; actives lie on both sides; 0 = blocked by unlabeled MEK5, 100 = vehicle; binding response (% of control), % at 10 µM; hit rate 1.4% among 290,000;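 active = binding response more than 3 SD above or below the average of its plate-row segment, actives on both sides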;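 also: Alexa488 bead fluorescence after subtracting the streptavidin-only scavenger bead signal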
Target sequence (Q99759 whole entry, looked up, the tested form may be a part): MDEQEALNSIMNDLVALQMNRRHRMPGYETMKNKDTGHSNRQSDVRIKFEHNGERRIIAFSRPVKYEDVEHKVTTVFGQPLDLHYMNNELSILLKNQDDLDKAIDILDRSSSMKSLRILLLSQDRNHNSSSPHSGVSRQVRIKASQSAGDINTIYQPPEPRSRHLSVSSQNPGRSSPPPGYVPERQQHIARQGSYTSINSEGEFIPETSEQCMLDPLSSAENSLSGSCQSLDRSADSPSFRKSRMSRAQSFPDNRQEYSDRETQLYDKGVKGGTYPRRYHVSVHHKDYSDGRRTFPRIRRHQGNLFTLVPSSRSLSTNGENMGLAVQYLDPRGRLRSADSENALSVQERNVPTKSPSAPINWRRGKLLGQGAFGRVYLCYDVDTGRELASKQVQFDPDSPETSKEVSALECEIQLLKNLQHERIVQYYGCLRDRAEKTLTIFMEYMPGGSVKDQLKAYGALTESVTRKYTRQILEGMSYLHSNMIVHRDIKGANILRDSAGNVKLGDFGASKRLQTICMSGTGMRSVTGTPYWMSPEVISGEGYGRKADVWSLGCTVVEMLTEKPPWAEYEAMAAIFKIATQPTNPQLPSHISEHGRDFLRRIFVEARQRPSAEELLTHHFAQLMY
Dynein confirm: dynein cargo transport inhibition, confirmation. 3617.4 GR-EGFP nuclear translocation imaging, dexamethasone-induced. calls only at 20 µM. hit rate 69% among 1,000. shares compounds with Dynein cargo inh;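 active = inhibition of receptor movement into the nucleus at or above a set limit in both runs, with normal cell brightness and cell count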;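 also: dexamethasone at 1 µM final in well for 30 min; nuclear minus cytoplasmic GR-EGFP mean intensity difference in channel 2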
MEKK2wt confirm: raises or lowers MEK5 binding to wildtype human MEKK2, retest; binding response (% of control), % at 10 µM; hit rate 2.4% among 5,900; shares compounds with MEKK3 PB1 HTS; bead flow cytometry, Alexa488-MEK5 binding to MEKK2 WT; actives lie on both sides; in the data active = binding response below about 16% or above about 210%; inactive = in between
MEKK2mut-MEK5: signal of MEK5 binding to mutant human MEKK2, retest; bead flow cytometry, Alexa488-MEK5 binding to MEKK2 mutant; hit rate 2% among 5,900; shares compounds with MEKK3 PB1 HTS; AID 1893; percent response, % at 10 µM; in the data active = percent response mostly above about 71%, no sharp cut-off; inactive = mostly below about 38%;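 also: higher means compound restores mutant binding toward wildtype level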
MEKK3 confirm: confirmation of inhibitors of MEK5 binding to human MEKK3; bead flow cytometry, Alexa488-MEK5 binding to MEKK3; hits give low values; hit rate 1.8% among 5,900; shares compounds with MEKK3 PB1 HTS; binding response (% of control), % at 10 µM; AID 1894;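 active = binding response below 72% of control, or above a set upper limit, though filed actives all read lower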;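 also: 100% = DMSO only wells and 0% = binding blocked by excess unlabeled MEK5; lower values mean stronger disruption of MEK5 binding to MEKK3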
The depositor's hits bear a star; i = inactive; x = not tested or not shown; + = active, no number; [ ] = another dose, or the depositor's remark.

SMILES | Beta2AR agonist | MEKK2 mut-MEK5 | Dynein cargo inh | MEKK2wt PB1 HTS | ATG4B inh | MEKK3 PB1 HTS | Dynein confirm | MEKK2wt confirm | MEKK2mut-MEK5 | MEKK3 confirm
CCCCNc1c2c3c(cccc3n(C)c1=O)C(=O)c1ccccc1-2 | -629.0 | -21.0 | -5.14* | 41.0*[inhibitor] | -85.8 | 74.0 | + | 72.0 | -13.0 | 95.0
COc1cc(C(=O)NNC(=O)COc2ccc(Cl)cc2)ccc1OCC(=O)N1CCOCC1 | 3.7 | x | x | x | 4.9 | x | x | x | x | x
O=C1c2ccccc2-c2onc3ccc(NCc4ccco4)c1c23 | -153.3 | -18.0 | -6.64 | 53.0*[inhibitor] | -25.8 | 52.0*[inhibitor] | i | 63.0 | -22.0 | 59.0*
CCCNC(=O)Cn1c(=O)/c(=C\c2ccc(-c3ccc([N+](=O)[O-])cc3)o2)s/c1=C\C(=O)C(C)(C)C | x | 132.0* | -4.95 | x | 6.9 | 90.0 | + | 79.0 | -25.0 | 93.0
Cc1c(NC(=O)COC(=O)c2ccc(Cl)nc2)c(=O)n(-c2ccccc2)n1C | -5.2 | x | x | x | 1.1 | x | x | x | x | x
COc1ccccc1N1CCN(c2nc3c(C)cccn3c(=O)c2C=O)CC1 | 7.1 | 0.0 | -0.47 | 99.0 | -0.8 | 103.0 | x | x | x | x
CC(C)c1ccc(-n2nnnc2SCC(=O)NC2CC2)cc1 | -10.7 | x | x | x | -9.9 | x | x | x | x | x
CCOC(=O)C(=Cc1ccc(F)cc1)C(=O)OCC | x | 33.0* | -5.21* | 121.0 | x | 114.0 | + | 101.0 | 0.0 | 105.0
N=c1n(CCN2CCCCC2)c2ccccc2n1CC(=O)c1ccc(Cl)c(Cl)c1 | 29.3 | 28.0 | -3.65* | 173.0* | 1.6 | 102.0 | i | 166.0 | 30.0 | 106.0
O=C(c1ccccc1)c1ccccc1C(=O)N1CCN(C(=O)c2ccccc2)CC1 | 1.7 | 2.0 | -0.138 | 100.0 | 5.2 | 101.0 | x | x | x | x
CC1=NN(c2ccccc2)C(=O)/C1=C/C=C/c1ccccc1 | 32.5 | -1.0 | -5.8* | 100.0 | -13.2 | 129.0* | + | 101.0 | 4.0 | 101.0
COc1cccc(C2=CC(=O)C(C(C)(C)C)N2C(C)(C)C)c1 (stereo unspecified) | 2.8 | x | x | x | 6.5 | x | x | x | x | x
N#C/C(=C/c1ccc(N2CCCCC2)o1)C(=O)Nc1ccc2ccccc2c1 | x | 206.0* | -3.98* | 210.0* | -9.7 | 148.0* | + | 89.0 | -30.0 | 92.0
COc1ccc(S(=O)(=O)Nc2ccccc2C(=O)Nc2nc(-c3ccc(F)cc3)cs2)cc1OC | 28.6 | -2.0 | 0.182 | 88.0 | 19.5 | 97.0 | x | x | x | x
CS(=O)(=O)N1N=C(c2ccccc2)CC1c1ccc2c(c1)OCO2 (stereo unspecified) | -192.4 | x | -7.76 | x | 0.1 | 20.0*[inhibitor] | i | 67.0 | -22.0 | 68.0*
COc1cc2c3nnc(-c4ccc(F)cc4)c-3cn(Cc3ccccc3F)c2cc1OC | -84.7 | -2.0 | 0.228 | 100.0 | 1.4 | 92.0 | x | x | x | x
CC(O/N=C\c1ccccc1O)C(=O)Nc1ccccc1C(=O)N1CCOCC1 (stereo unspecified) | 3.9 | 1.0 | -0.243 | 108.0 | -3.8 | 125.0 | x | x | x | x
Cn1c(=O)c(NCCc2ccccc2)c2c3c(cccc31)C(=O)c1ccccc1-2 | x | -16.0 | -5.14* | 62.0*[inhibitor] | -77.7 | 85.0 | + | 85.0 | -9.0 | 100.0
CC[n+]1c(/C=C/C=C/N(C(C)=O)c2ccccc2)sc2ccccc21 | -4.0 | -16.0 | -3.88* | x | -68.5 | 2.0*[inhibitor] | + | 13.0*[inhibitor] | 7.0 | 87.0
O=[N+]([O-])c1ccc(-c2ccc(/C=N/Nc3nc(N4CCCCC4)nc(N4CCCCC4)n3)o2)cc1 | -218.5 | 99.0* | -7.32 | 101.0 | 1.6 | 98.0 | i | 99.0 | -4.0 | 103.0
CCNc1ccc(Br)cc(C(=O)/C=C/c2c(Cl)cccc2Cl)c1=O | -83.1 | 2.0 | -5.6 | 47.0*[inhibitor] | 34.1 | 82.0 | + | 80.0 | -11.0 | 95.0
Cc1nc([N+](=O)[O-])c(Br)n1CC(=O)c1ccc(Br)cc1 | 19.4 | 6.0 | -4.25* | 126.0 | 3.2 | 133.0* | + | 93.0 | -12.0 | 95.0
Cc1ccc2nc(Cl)c3cc(C(=O)N(CCN(C)C)Cc4ccco4)sc3c2c1 | 15.7 | 5.0 | -3.52* | 149.0* | -13.1 | 96.0 | i | 137.0 | 21.0 | 104.0
CCn1c(SCC(=O)Nc2ccc(C(=O)OC)cc2)nnc1-c1cccs1 | -13.0 | -3.0 | -0.185 | 99.0 | -1.6 | 101.0 | x | x | x | x
O=C1C=CC(=O)N1c1ccc(O)cc1 | 8.2 | -3.0 | -4.05 | 95.0 | -1.8 | 96.0 | i | x | x | x
SMILES | Beta2AR agonist | MEKK2 mut-MEK5 | Dynein cargo inh | MEKK2wt PB1 HTS | ATG4B inh | MEKK3 PB1 HTS | Dynein confirm | MEKK2wt confirm | MEKK2mut-MEK5 | MEKK3 confirm
CCOC(=O)C1CCN(C(=O)COC(=O)CNC(=O)c2ccc(C(C)(C)C)cc2)CC1 | 5.0 | x | x | x | -9.1 | x | x | x | x | x
CCOC(=O)C1=C(O)c2ccccc2C(=O)/C1=C\c1ccc(CC)cc1 | -212.6 | 6.0 | -4.71 | 103.0 | 4.8 | 103.0 | i | x | x | x
CCCCN1C(=O)/C(=C/C=C2\N(C)c3ccccc3C2(C)C)SC1=S | x | 156.0* | -5.05 | 130.0 | x | 67.0 | i | 36.0 | -58.0*[inhibitor] | 41.0*
C/C(=N\NC(=O)c1cc(-c2ccc(C)s2)[nH]n1)c1ccncc1 | -3.0 | -2.0 | x | 100.0 | -7.5 | 102.0 | x | x | x | x
Cc1cccc(OCCNS(=O)(=O)c2ccc(Cl)cc2)c1 | -4.5 | x | x | x | -43.1 | x | x | x | x | x
CCN(CC)c1ccc(/C=N/NC(=O)C(O)(c2ccccc2)c2ccccc2)o1 | x | 0.0 | -4.86* | 95.0 | x | 75.0*[inhibitor] | i | 100.0 | 0.0 | 103.0
Cc1cc(C)n(-c2nc(NCCN(C)C)c3c4c(sc3n2)CCCC4)n1 | 38.0 | 28.0 | -4.58* | 147.0* | 6.2 | 88.0 | i | 137.0 | 31.0 | 105.0
COC(=O)c1sc2ccccc2c1NC(=O)c1ccc(S(=O)(=O)N2CC(C)CC(C)C2)cc1 (stereo unspecified) | 11.1 | -1.0 | 0.5 | 98.0 | 7.0 | 121.0 | x | x | x | x
O=C(O)c1ccccc1NS(=O)(=O)c1cccc(-n2sc3ccccc3c2=O)c1 | -3.6 | -6.0 | x | 97.0 | 12.3 | 102.0 | x | x | x | x
CC(=O)Nc1sc(/C(C#N)=C\c2cccc(Cl)c2)nc1-c1ccc(C)cc1 | i | 26.0 | -5.87 | 13.0*[inhibitor] | -8.2 | 107.0 | i | 99.0 | -4.0 | 106.0

Assay outcomes (PubChem)
